18 compounds from ChEMBL document CHEMBL4266039, “Overcoming Time-Dependent Inhibition (TDI) of Cytochrome P450 3A4 (CYP3A4) Resulting from Bioactivation of a Fluoropyrimidine Moiety” (J Med Chem, 2018) can be followed below.

Broadly, the IC50 is the midpoint of a concentration-inhibition curve. As a reminder, the Ki is a measure of affinity in units of concentration, obtained from inhibition or displacement. In general, AUC(0-inf) refers to total exposure, with the tail of the curve extrapolated. For orientation: Cmax means the highest concentration seen after dosing. Broadly, the clearance is the volume of plasma or blood freed of the substance per unit of time. By bioavailability is commonly meant the share of a dose that reaches the circulation, judged against a reference dose that is usually intravenous. The half-life is the time needed for the level to fall by half in the phase considered.

The target of data set [1] is Cytochrome P450 3A4 (Homo sapiens, UniProt P08684). In words: Inhibition of CYP3A4 in human liver microsomes using testosterone as substrate preincubated for 30 mins followed by substrate/NADPH addition measured after 10 mins by LC-MS/MS analysis. The class given is ADME. For orientation: Microsomes from liver hold many membrane-bound enzymes, among them those of drug oxidation.
Cytochrome P450 3A4, sequence (P08684 whole entry): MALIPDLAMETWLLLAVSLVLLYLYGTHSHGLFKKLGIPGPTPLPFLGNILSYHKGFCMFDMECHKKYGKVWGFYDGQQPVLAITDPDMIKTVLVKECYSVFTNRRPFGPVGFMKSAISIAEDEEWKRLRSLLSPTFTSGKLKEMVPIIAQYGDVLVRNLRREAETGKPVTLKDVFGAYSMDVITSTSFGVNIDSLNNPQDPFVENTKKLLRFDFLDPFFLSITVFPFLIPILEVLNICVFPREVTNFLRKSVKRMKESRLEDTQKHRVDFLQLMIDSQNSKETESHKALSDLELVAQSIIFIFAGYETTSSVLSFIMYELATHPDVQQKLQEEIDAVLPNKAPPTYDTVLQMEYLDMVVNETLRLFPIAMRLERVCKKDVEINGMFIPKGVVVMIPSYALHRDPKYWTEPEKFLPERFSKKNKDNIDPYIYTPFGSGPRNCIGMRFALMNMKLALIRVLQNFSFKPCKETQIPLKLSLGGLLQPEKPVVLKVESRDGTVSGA

In data set [2] the test system is Rattus norvegicus. In words: Anti-alzheimer activity in rat assessed as reduction in amyloid beta40 levels in cerebrospinal fluid at 30 mg/kg, po relative to control. In kind it is functional. On the set-up: scale not given: the % may be the effect or the level left.
Data set [3] concerns the target Beta-secretase 1 (Homo sapiens, UniProt P56817). In words: Inhibition of purified human BACE1.
Data set [4] deals with Rattus norvegicus. The data set can be described thus: Anti-alzheimer activity in rat assessed as reduction in amyloid beta40 levels in cerebrospinal fluid at 10 mg/kg, po relative to control. Also noted: scale not given: the % may be the effect or the level left. The class given is functional.
A short description of data set [5]: AUC (0 to infinity) in Han Wistar rat at 10 mg/kg, po. The note with it: in vivo. In kind it is ADME, organism-based. Also noted: dose 10 mg/kg, route oral, time infinity. The gist of the method: (§1)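 Wistar Han rats received a single oral dose of 10 mg/kg. AUC(0-∞), Cmax and oral bioavailability (F%) were derived from this oral arm.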
Data set [6] is described as follows: Cmax in Han Wistar rat at 10 mg/kg, po. In kind it is ADME, organism-based. Also noted: dose 10 mg/kg, route oral. The note with it: in vivo. In short, it runs like this: as §1
Data set [7] can be described thus: Protein binding in rat plasma. In kind it is ADME, cell-free. As to conditions: read-out: PPB (converted).
The nature of data set [8]: Volume of distribution at steady state in Han Wistar rat at 2 mg/kg, iv. In kind it is ADME, organism-based. The note with it: in vivo, read-out: Vdss. In short, it runs like this: (§2)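 Same Wistar Han rat PK study, intravenous arm at 2 mg/kg. Clearance, Vd,ss and t1/2 were taken from the iv data.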
Data set [9] is described as follows: Clearance in Han Wistar rat at 2 mg/kg, iv. In kind it is ADME, organism-based. As to conditions: in vivo. The gist of the method:
as §2

A short description of data set [10]: Oral bioavailability in Han Wistar rat at 10 mg/kg. The class given is ADME, organism-based. The note with it: in vivo. In short, it runs like this: as §1
Data set [11] can be described thus: Half life in Han Wistar rat at 2 mg/kg, iv. The note with it: in vivo. In kind it is ADME, organism-based. In short, it runs like this:
as §2

Beta-secretase 1, sequence (P56817 whole entry): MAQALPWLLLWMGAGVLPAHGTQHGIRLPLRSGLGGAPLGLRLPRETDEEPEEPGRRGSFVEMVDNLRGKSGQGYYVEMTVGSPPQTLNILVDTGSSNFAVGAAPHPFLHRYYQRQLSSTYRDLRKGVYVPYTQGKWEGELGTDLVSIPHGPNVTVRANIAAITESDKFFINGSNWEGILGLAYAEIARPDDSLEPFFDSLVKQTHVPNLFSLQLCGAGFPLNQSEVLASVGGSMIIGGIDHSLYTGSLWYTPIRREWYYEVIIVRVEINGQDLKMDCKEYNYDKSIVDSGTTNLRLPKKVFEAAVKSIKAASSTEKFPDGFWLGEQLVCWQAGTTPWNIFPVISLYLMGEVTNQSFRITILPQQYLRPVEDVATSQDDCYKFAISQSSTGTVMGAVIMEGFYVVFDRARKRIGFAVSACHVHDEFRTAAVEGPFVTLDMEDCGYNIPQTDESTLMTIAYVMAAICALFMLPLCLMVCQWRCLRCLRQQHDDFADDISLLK

Consider `CN1C(=O)[C@@H]2CN(c3ccc(F)cc3)C[C@]2(c2cc(-c3cccc(C#N)c3)cs2)N=C1N`, for which, in [1], the half-inhibitory concentration (IC50) is more than 30000 nM.

With `CN1C(=O)[C@@H]2CN(c3ncccn3)C[C@]2(c2cc(-c3cccc(C#N)c3)cs2)N=C1N`, the 50% inhibitory concentration (IC50) in [1] was more than 30000 nM.

As for `COc1nc(N2C[C@H]3C(=O)N(C)C(=N)N[C@@]3(c3cc(-c4cccc(C#N)c4)cs3)C2)ncc1F`, the Activity in data set [2] was determined as 45%.

As for `CCCOc1nc(N2C[C@H]3C(=O)N(C)C(=N)N[C@@]3(c3cc(-c4cccc(C#N)c4)cs3)C2)ncc1F`, in data set [1], the IC50 was 1200 nM. Moreover, in data set [3], the Ki is 1 nM. For the same compound, the Activity in [2] was 12%.

As to `CN1C(=N)N[C@@]2(c3cc(-c4cccc(C#N)c4)cs3)CN(c3ncc(F)c(N4CCOCC4)n3)C[C@H]2C1=O`, the IC50 in data set [1] was more than 30000 nM. In addition, in data set [3], the inhibitory constant (Ki) was determined as 1 nM. Further, the Activity in data set [4] turned out to be 17%.

In data set [1], `COc1cc(C#N)cc(-c2csc([C@]34CN(c5ncc(F)cn5)C[C@H]3C(=O)N(C)C(=N)N4)c2)c1` displayed an IC50 of 1600 nM. Besides, affinity in data set [3] was put at a Ki of 1 nM.

`CCc1nc(N2C[C@H]3C(=O)N(C)C(=N)N[C@@]3(c3cc(-c4cccc(C#N)c4)cs3)C2)ncc1F` gave an IC50 in data set [1] of 900 nM. For the same compound, in data set [3], the inhibitory constant (Ki) is 1 nM. Besides, in data set [4], the Activity is reported as 49%.

In data set [1], `CN1C(=N)N[C@@]2(c3cc(-c4cccc(Cl)c4)cs3)CN(c3ncc(F)cn3)C[C@H]2C1=O` displayed a half-inhibitory concentration (IC50) of 1200 nM. The compound also returned an inhibition constant Ki in data set [3] of 1 nM.

Compound `CN1C(=N)N[C@@]2(c3cc(Br)cs3)CN(c3ncc(F)cn3)C[C@H]2C1=O` returned a 50% inhibitory concentration (IC50) in [1] of 900 nM. Further, the affinity in data set [3], expressed as Ki, was 100 nM.

Regarding `CN1C(=N)N[C@@]2(c3cc(-c4cccc(C#N)c4)cs3)CN(c3ncc(F)c(N4CCCC4)n3)C[C@H]2C1=O`, in data set [1], the IC50 was more than 30000 nM. Further, the Ki in [3] was determined as 3 nM. The Activity in data set [4] was determined as 2%.

`CN1C(=N)N[C@@]2(c3cc(-c4ccc(F)c(C#N)c4)cs3)CN(c3ncc(F)cn3)C[C@H]2C1=O` yielded a concentration for half-maximal inhibition (IC50) in [1] of 5700 nM. The same compound came in with an inhibitory constant (Ki) in data set [3] of 4 nM.

With `CN1C(=N)N[C@@]2(c3cc(-c4cc(F)cc(C#N)c4)cs3)CN(c3ncc(F)cn3)C[C@H]2C1=O`, the IC50 in data set [1] came out at 1600 nM. Further, the Ki in data set [3] is 2 nM.

In data set [5], `Cc1nc(N2C[C@H]3C(=O)N(C)C(=N)N[C@@]3(c3cc(-c4cccc(C#N)c4)cs3)C2)nc(C)c1F` showed a total exposure AUC(0-inf) of 34 µM·h. In data set [3], the inhibitory constant (Ki) amounted to 1 nM. In data set [6], this compound showed a Cmax of 5.8 µM. Also, the fraction unbound in data set [7] was 0.003. Also, in data set [4], the Activity was 54%. In addition, in [8], the Vd was found to be 1 L/kg. The compound also registered a clearance in data set [9] of 5.6 mL/min/kg. Moreover, the bioavailability in data set [10] was determined as 54%. The half-life in [11] was 2.1 h.

With `Cc1nc(N2C[C@H]3C(=O)N(C)C(=N)N[C@@]3(c3cc(-c4cccc(C#N)c4)cs3)C2)ncc1F`, the 50% inhibitory concentration (IC50) in data set [1] is 600 nM. The Ki in data set [3] amounted to 0.7 nM. The Activity in data set [4] is reported as 38%.

Turning to `CN1C(=N)N[C@@]2(c3cc(-c4cc(F)cc(F)c4)cs3)CN(c3ncc(F)cn3)C[C@H]2C1=O`, in data set [1], the IC50 is 1000 nM. Also, in [3], the Ki amounted to 10 nM.

In the case of `COc1nc(N2C[C@H]3C(=O)N(C)C(=N)N[C@@]3(c3cc(-c4cccc(C#N)c4)cs3)C2)nc(C)c1F`, the half-inhibitory concentration (IC50) in [1] was 11000 nM. Moreover, the Ki in data set [3] was found to be 0.7 nM.

`CCOc1nc(N2C[C@H]3C(=O)N(C)C(=N)N[C@@]3(c3cc(-c4cccc(C#N)c4)cs3)C2)ncc1F` came in with an IC50 in data set [1] of 700 nM. Besides, the Ki in [3] was 1 nM. In [2], the Activity is recorded as 20%.

Regarding `CN1C(=N)N[C@@]2(c3cc(-c4ccc(Cl)c(C#N)c4)cs3)CN(c3ncc(F)cn3)C[C@H]2C1=O`, half-maximal inhibition in data set [1] (IC50) required 5500 nM. Moreover, in data set [3], the inhibitory constant (Ki) was found to be 10 nM.
